Experimental data as given in ChEMBL document CHEMBL4130564, “Indolylalkyltriphenylphosphonium Analogues Are Membrane-Depolarizing Mycobactericidal Agents” (ACS Med Chem Lett, 2017).

What was measured:
[1] = tested on: Mycobacterium tuberculosis; assay: Antibacterial activity against Mycobacterium bovis BCG ATCC 35734 after 5 days by broth dilution method; format: functional; settings: BCG str. ATCC 35743, 120 h
In short: (§1)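 Broth dilution; growth read by turbidity; MIC50 and MIC90 are the concentrations reducing growth by 50% and 90% relative to untreated controls; average of two or more separate determinations.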

[2] = tested on: Mycobacterium tuberculosis; assay: Antibacterial activity against Mycobacterium tuberculosis H37Rv ATCC 27294 after 7 days by broth dilution method; format: functional; settings: H37Rv ATCC 27294, 168 h; in short: as §1
[3] = tested on: Vero C1008; assay: Cytotoxicity against African green monkey Vero E6 cells assessed as reduction in cell viability after 48 hrs by cell titre 96 aqueous one solution-based assay; settings: Chlorocebus sabaeus, Vero C1008, 48 h
In short: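 Vero cell viability was compared with untreated control cells. IC50 was taken as the concentration giving 50% loss of viability, averaged over two or more separate determinations.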

[4] = tested on: Mycobacterium tuberculosis; assay: Bactericidal activity against Mycobacterium bovis BCG ATCC 35734 assessed as reduction in colony forming units after 5 days; format: functional, BCG str. ATCC 35743; settings: for MBC: Mycobacterium tuberculosis, BCG ATCC 35734, 120 h, read-out: MBC99.9
[5] = Hemolytic activity against human RBC after 1 hr; format: ADME, cell-based, Erythrocyte; settings: human red blood cells (erythrocytes)
In short: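 Human red blood cells were exposed to compound, and lysis was scaled against Triton X-100 (2% v/v), taken as 100% hemolysis. HC50 was the concentration lysing 50% of cells, averaged over two or more separate determinations.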

Structure (SMILES) | MIC50 [1] [µM] | MIC90 [1] [µM] | further results
O=[N+]([O-])c1cccc2ccn(CCCCC[P+](c3ccccc3)(c3ccccc3)c3ccccc3)c12 | 1 | 2 | –
Fc1ccc2ccn(CCC[P+](c3ccccc3)(c3ccccc3)c3ccccc3)c2c1 | 6 | 12 | –
O=[N+]([O-])c1ccc2ccn(CCC[P+](c3ccccc3)(c3ccccc3)c3ccccc3)c2c1 | 7 | 13 | –
COc1cccc2ccn(CCC[P+](c3ccccc3)(c3ccccc3)c3ccccc3)c12.[I-] | 4 | 6 | MIC50 [2]: 6 µM; MIC90 [2]: 20 µM; IC50 [3]: 34 µM; MBC99 [4]: 13 µM; MBC [4]: 25 µM; HC50 at 1 h [5]: > 300 µM
c1ccc(CCCCCC[P+](c2ccccc2)(c2ccccc2)c2ccccc2)cc1 | 5.2 | 11.6 | –
Fc1ccc2c(ccn2CCCCC[P+](c2ccccc2)(c2ccccc2)c2ccccc2)c1 | 3 | 5 | –
Fc1cccc2ccn(CCC[P+](c3ccccc3)(c3ccccc3)c3ccccc3)c12 | 5 | 12 | –
COc1ccc2ccn(CCCCC[P+](c3ccccc3)(c3ccccc3)c3ccccc3)c2c1 | 4 | 8 | –
Fc1cccc2ccn(CCCCC[P+](c3ccccc3)(c3ccccc3)c3ccccc3)c12 | 3 | 6 | –
CCCCCCCCCC[P+](c1ccccc1)(c1ccccc1)c1ccccc1 | 3.9 | 6 | –
COc1cccc2c1ccn2CCC[P+](c1ccccc1)(c1ccccc1)c1ccccc1 | 6 | 11 | –
Fc1cccc2c1ccn2CCCCC[P+](c1ccccc1)(c1ccccc1)c1ccccc1 | 3 | 5 | –
Fc1ccc2c(ccn2CCC[P+](c2ccccc2)(c2ccccc2)c2ccccc2)c1 | 8 | 17 | –
c1ccc([P+](CCCCCn2ccc3ccccc32)(c2ccccc2)c2ccccc2)cc1 | 4.3 | 6.3 | –
O=[N+]([O-])c1ccc2c(ccn2CCC[P+](c2ccccc2)(c2ccccc2)c2ccccc2)c1 | 9 | 12 | –
COc1ccc2ccn(CCC[P+](c3ccccc3)(c3ccccc3)c3ccccc3)c2c1 | 7 | 15 | –
O=[N+]([O-])c1ccc2c(ccn2CCCCC[P+](c2ccccc2)(c2ccccc2)c2ccccc2)c1 | 3 | 5 | –
COc1ccc2c(ccn2CCCCC[P+](c2ccccc2)(c2ccccc2)c2ccccc2)c1 | 5 | 10 | –
Fc1cccc2c1ccn2CCC[P+](c1ccccc1)(c1ccccc1)c1ccccc1 | 6 | 12 | –
COc1ccc2c(ccn2CCC[P+](c2ccccc2)(c2ccccc2)c2ccccc2)c1 | 10 | 23 | –
COc1cccc2c1ccn2CCCCC[P+](c1ccccc1)(c1ccccc1)c1ccccc1 | 3 | 5 | –
O=[N+]([O-])c1ccc2ccn(CCCCC[P+](c3ccccc3)(c3ccccc3)c3ccccc3)c2c1 | 3 | 4 | –
O=[N+]([O-])c1cccc2c1ccn2CCC[P+](c1ccccc1)(c1ccccc1)c1ccccc1.[I-] | 5 | 9 | MIC50 [2]: 22 µM; MIC90 [2]: 45 µM; IC50 [3]: > 100 µM; MBC99 [4]: 25 µM; MBC [4]: 50 µM; HC50 at 1 h [5]: 230 µM
Fc1ccc2ccn(CCCCC[P+](c3ccccc3)(c3ccccc3)c3ccccc3)c2c1 | 3 | 5 | –
O=[N+]([O-])c1cccc2ccn(CCC[P+](c3ccccc3)(c3ccccc3)c3ccccc3)c12 | 2 | 4 | –
